Source: ChEMBL document CHEMBL1821653, “Alcohol-, diol-, and carbohydrate-substituted indenoisoquinolines as topoisomerase I inhibitors: investigating the relationships involving stereochemistry, hydrogen bonding, and biological activity” (2011)

What was measured:
[1] = target: T1, DNA topoisomerase 1 (Homo sapiens) (UniProt P11387); experiment: Inhibition of recombinant human TOP1 mediated DNA cleavage after 20 mins by gel electrophoresis relative to camptothecin; set-up: concentration or dose not given beside the values
T1 sequence (whole entry): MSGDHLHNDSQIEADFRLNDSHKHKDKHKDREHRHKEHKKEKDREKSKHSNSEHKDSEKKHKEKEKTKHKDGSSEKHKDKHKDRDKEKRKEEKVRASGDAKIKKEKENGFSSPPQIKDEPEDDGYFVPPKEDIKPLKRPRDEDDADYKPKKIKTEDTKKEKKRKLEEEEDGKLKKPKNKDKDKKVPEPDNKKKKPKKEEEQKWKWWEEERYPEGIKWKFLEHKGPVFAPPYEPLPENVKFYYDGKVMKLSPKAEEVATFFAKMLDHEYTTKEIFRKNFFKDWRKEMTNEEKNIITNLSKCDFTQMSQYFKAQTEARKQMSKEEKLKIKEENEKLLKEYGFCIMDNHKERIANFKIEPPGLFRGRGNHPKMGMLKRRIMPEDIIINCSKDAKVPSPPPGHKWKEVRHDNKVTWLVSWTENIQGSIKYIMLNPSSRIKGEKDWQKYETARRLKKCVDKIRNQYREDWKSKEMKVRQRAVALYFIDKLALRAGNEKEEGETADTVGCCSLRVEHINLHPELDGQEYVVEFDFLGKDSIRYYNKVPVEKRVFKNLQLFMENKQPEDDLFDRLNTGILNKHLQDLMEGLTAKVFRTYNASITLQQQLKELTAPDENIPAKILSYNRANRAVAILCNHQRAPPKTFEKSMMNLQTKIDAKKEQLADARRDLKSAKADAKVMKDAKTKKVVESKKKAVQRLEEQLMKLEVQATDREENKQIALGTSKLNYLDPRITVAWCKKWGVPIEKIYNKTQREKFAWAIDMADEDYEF
In short: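 117-bp oligonucleotide containing Top1 cleavage sites, 3'-end labeled with [α-32P]-dGTP by Klenow fill-in. About 2 nM substrate incubated with recombinant Top1 and various compound concentrations for 20 min at 25 °C in 10 mM Tris-HCl pH 7.5, 50 mM KCl, 5 mM MgCl2, 0.1 mM EDTA, 15 μg/mL BSA. Stopped with 0.5% SDS, run on 20% denaturing PAGE, phosphorimaged.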

HOP-62 = experiment: Antiproliferative activity against human HOP62 cells by SRB assay; assay type: functional
In short: (§1)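 NCI 60-cell-line human tumor panel. Compounds first screened at one dose of 10^-5 M. Selected compounds then tested at five concentrations from 10^-8 to 10^-4 M. GI50 is the concentration giving 50% growth inhibition. GI50 values outside the tested range are assigned 10^-8 M or 10^-4 M.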

HCT-116 = experiment: Antiproliferative activity against human HCT116 cells by SRB assay; assay type: functional; in short: as §1
SF-539 = experiment: Antiproliferative activity against human SF539 cells by SRB assay; assay type: functional; in short: as §1
UACC-62 = experiment: Antiproliferative activity against human UACC62 cells by SRB assay; assay type: functional; in short: as §1
OVCAR-3 = experiment: Antiproliferative activity against human OVCAR3 cells by SRB assay; assay type: functional; in short: as §1
SN12C = experiment: Antiproliferative activity against human SN12C cells by SRB assay; assay type: functional; in short: as §1
DU-145 = experiment: Antiproliferative activity against human DU145 cells by SRB assay; assay type: functional; in short: as §1
MCF7 = experiment: Antiproliferative activity against human MCF7 cells by SRB assay; assay type: functional; in short: as §1

SMILES | inhibition [1] | GI50 (HOP-62) | GI50 (HCT-116) | GI50 (SF-539) | GI50 (UACC-62) | GI50 (OVCAR-3) | GI50 (SN12C) | GI50 (DU-145) | GI50 (MCF7)
C[C@H](O)Cn1c2c(c3ccccc3c1=O)C(=O)c1ccccc1-2 | 75% |  |  |  |  |  |  |  | 
CC(CO)n1c2c(c3ccccc3c1=O)C(=O)c1ccccc1-2 (racemic) | 20% | 17.6 µM | 15.9 µM | 14.4 µM | 11.7 µM | 25.7 µM | 37.1 µM | 23.7 µM | 34.4 µM
C[C@@H](CO)n1c2c(c3ccccc3c1=O)C(=O)c1ccccc1-2 | 50% |  |  |  |  |  |  |  | 
O=C1c2ccccc2-c2c1c1ccccc1c(=O)n2C[C@H](O)[C@H](O)[C@H](O)[C@H](O)CO |  | 3.23 µM | 4.17 µM | 5.75 µM | 2.95 µM | 13.8 µM | 3.39 µM | 3.31 µM | 1.78 µM
O=C1c2ccccc2-c2c1c1ccc([N+](=O)[O-])cc1c(=O)n2C[C@H](O)[C@@H](O)[C@H](O)[C@H](O)CO | > 95% | 7.35 µM | 5.08 µM | 2.61 µM | 2.98 µM | 4.26 µM | 17.7 µM | 4.76 µM | 0.88 µM
O=C(CO)Cn1c2c(c3ccccc3c1=O)C(=O)c1ccccc1-2 | 20% | 40.7 µM | 30.9 µM | 20 µM | 58.9 µM | 5.23 µM | 81.3 µM | 17.8 µM | 32.3 µM
NCC(O)Cn1c2c(c3ccccc3c1=O)C(=O)c1ccccc1-2 (racemic) | 50% | 0.276 µM | 0.263 µM | 0.344 µM | 0.318 µM | 1.32 µM | 0.206 µM | 0.13 µM | 0.198 µM
CC[C@@]1(O)C(=O)OCc2c1cc1n(c2=O)Cc2cc3ccccc3nc2-1 [CAMPTOTHECIN] |  |  |  |  |  |  |  |  | 0.01 µM
C[C@H](CO)n1c2c(c3ccccc3c1=O)C(=O)c1ccccc1-2 | 20% |  |  |  |  |  |  |  | 
COc1cc2c3c(n(C)c(=O)c2cc1OC)-c1cc2c(cc1C3=O)OCO2 |  | 1.3 µM | 35 µM |  | 4.2 µM |  | 68 µM | 37 µM | 1.58 µM
O=C1c2ccccc2-c2c1c1ccccc1c(=O)n2C[C@H](O)CO | 75% | 5.01 µM |  | 7.41 µM | 5.37 µM | 14.5 µM | 6.92 µM | 5.75 µM | 4.9 µM
O=C1c2ccccc2-c2c1c1ccccc1c(=O)n2C[C@@H](O)[C@H](O)[C@H](O)CO | 50% | 8.71 µM |  | 7.59 µM | 7.41 µM | > 100 µM | 20 µM | 16.6 µM | 4.57 µM
O=C1c2ccccc2-c2c1c1ccccc1c(=O)n2C[C@H](O)[C@@H](O)[C@H](O)[C@H](O)CO | 50% |  |  |  |  |  |  |  | 
COc1cc2c3c(n(C[C@H](O)CO)c(=O)c2cc1OC)-c1ccccc1C3=O | 75% | 0.336 µM | 0.23 µM | 0.214 µM | 0.144 µM | 0.287 µM | 0.501 µM | 0.419 µM | 0.097 µM
C[C@@H](O)Cn1c2c(c3ccccc3c1=O)C(=O)c1ccccc1-2 | 75% | 3.39 µM | 5.52 µM | 6.31 µM | 10.2 µM | 21.4 µM | 9.33 µM | 8.32 µM | 3.23 µM
O=C1c2ccccc2-c2c1c1ccccc1c(=O)n2C[C@@H](O)CO | 50% | 3.79 µM | 4.47 µM | 5.72 µM | 4.36 µM | 16.1 µM | 3.77 µM | 2.34 µM | 3.04 µM
O=C1c2ccccc2-c2c1c1ccccc1c(=O)n2C[C@H](O)[C@H](O)[C@H](O)CO | 0% | 2.95 µM | 3.39 µM | 2.14 µM | 3.23 µM | 13.5 µM | 2.4 µM | 1.32 µM | 1.38 µM
COc1cc2c3c(n(CCCNCCO)c(=O)c2cc1OC)-c1cc2c(cc1C3=O)OCO2 [LMP-744] | > 95% |  |  | 0.04 µM |  | 0.5 µM |  |  | < 0.01 µM
COc1cc2c3c(n(CCCn4ccnc4)c(=O)c2cc1OC)-c1cc2c(cc1C3=O)OCO2 [INDIMITECAN] | > 95% |  |  |  |  |  |  |  | 0.01 µM
O=C1c2ccccc2-c2c1c1ccccc1c(=O)n2C[C@H](O)[C@@H](O)[C@H](O)CO | 50% | 3.23 µM | 3.39 µM | 7.94 µM | 2.88 µM | 24 µM | 2.24 µM |  | 1.74 µM
O=C1c2ccccc2-c2c1c1ccccc1c(=O)n2CC(O)CO (racemic) | 50% | 7.76 µM | 4.36 µM | 5.89 µM | 7.58 µM | 18.6 µM | 2.95 µM | 2.88 µM | 3.55 µM
O=C1c2ccccc2-c2c1c1ccccc1c(=O)n2C[C@H](O)[C@@H](O)[C@@H](O)[C@H](O)CO | 20% |  |  |  |  |  |  |  | 
O=C1c2ccccc2-c2c1c1ccccc1c(=O)n2C[C@@H](O)[C@@H](O)[C@H](O)[C@H](O)CO | 20% |  |  |  |  |  |  |  | 
CC(O)Cn1c2c(c3ccccc3c1=O)C(=O)c1ccccc1-2 (racemic) | 20% | 3.46 µM | 5.75 µM | 6.76 µM | 6.16 µM | 16.2 µM | 3.98 µM | 4.36 µM | 3.8 µM
COc1cc2c3c(n(CCCN4CCOCC4)c(=O)c2cc1OC)-c1cc2c(cc1C3=O)OCO2 [INDOTECAN] | > 95% |  |  |  |  |  |  |  | 0.37 µM
O=C1c2ccccc2-c2c1c1ccccc1c(=O)n2C[C@@H](O)[C@@H](O)[C@H](O)CO | 75% | 6.46 µM | 3.39 µM | 11.2 µM | 6.31 µM | 13.2 µM | 5.01 µM | 3.98 µM | 1.9 µM
O=C1c2ccccc2-c2c1c1ccc([N+](=O)[O-])cc1c(=O)n2C[C@H](O)CO | > 95% | 0.089 µM | 0.025 µM | 0.157 µM | 0.098 µM | 0.309 µM | 0.241 µM | 0.04 µM | 0.016 µM
